Measurements gathered from unrelated publications.
Lines come from different studies, so protocols differ. Converted amounts (≈) assume the structure as drawn.
Organism: Mycobacterium tuberculosis
Read-out: microbial growth

`CCCCCCC#Cc1cncc(-c2nnc(SCc3cc([N+](=O)[O-])cc([N+](=O)[O-])c3)n2CCO)c1` gave an IC50 of 1.4 µM (resazurin; ERDMAN).
With `CC(c1cccnc1)n1c(=S)[nH]c2cc(CO)c(Cl)cc2c1=O` (stereo not drawn) the MIC90 was greater than 100 µM (H37RV).
With `Cc1ccc(-c2cc(NCCc3ccc(C(F)(F)F)cc3)n3cnnc3n2)o1` the IC90 was 0.37 µM (H37RV).
`Cc1ccc(Cn2c(=S)[nH]c3ccc(Cl)cc3c2=O)cn1` has an MIC90 of greater than 25 µM (H37RV).
The IC50 of `COc1ccc(-c2cc(C(F)(F)F)c3c(N)c(C(=O)N4CCCC4)sc3n2)cc1` is reported as greater than 50 µM (H37RV).
With `Clc1ccc(CCNc2cc(-c3ccco3)nc3nncn23)cc1` the MIC was 4.8 µM (≈ 1.63 µg/mL) (H37RV).
The MIC90 of `O=c1c2cc(Cl)cnc2[nH]c(=S)n1Cc1cccnc1` is reported as greater than 100 µM (H37RV).
The IC50 of `CCCCCCC#Cc1cncc(-c2nnc(SCc3ccc(Cl)cc3)n2CCO)c1` is reported as 49 µM (resazurin; ERDMAN).
The MIC90 of `NNC(=O)c1ccncc1` is reported as 0.34 µM (H37RA).
For `CCCCCCC#Cc1cncc(-c2nnc(SCc3cc([N+](=O)[O-])cc([N+](=O)[O-])c3)n2CCCN)c1`, the IC50 was 3.2 µM (resazurin; ERDMAN).
`O=C(Cc1ccccc1)Nc1cc(-c2ccccn2)nc2nncn12` has an IC90 of 2 µM (H37RV).
`CCCCCCC#Cc1cncc(-c2nnc(SCc3ccc([N+](=O)[O-])o3)n2CCO)c1` has an IC50 of 1.3 µM (resazurin; ERDMAN).
For `c1ccc(CCOc2cc(-c3ccccn3)nc3nncn23)cc1`, the MIC was greater than 100 µM (H37RV).
`Nc1c(C(=O)NCc2ccccc2)sc2nc(-c3ccccc3)ccc12` has an IC50 of 42 µM (H37RV).
The MIC of `Cc1ccc(CCNc2cc(-c3ccccn3)nc3nncn23)cc1` is reported as 0.26 µM (≈ 0.0859 µg/mL) (H37RV).
`CC(=O)c1ccc(OCCc2cccc(F)c2)c(C(N)=O)c1` gave an IC50 of 1.3 µM.
`NNC(=O)c1ccncc1` has an MIC90 of 0.81 µg/mL (H37RV).
The MIC90 of `C[C@H](N)C(=O)OCc1cc2[nH]c(=S)n(Cc3cncnc3)c(=O)c2cc1Cl` is reported as 4.22 µM (H37RV).
The IC50 of `Nc1c(C(=O)NCc2ccc(F)cc2)sc2ncccc12` is reported as greater than 100 µM (H37RV).
`NCC[C@H](O)C(=O)N[C@@H]1C[C@H](N)[C@@H](O[C@H]2O[C@H](CN)[C@@H](O)[C@H](O)[C@H]2O)[C@H](O)[C@H]1O[C@H]1O[C@H](CO)[C@@H](O)[C@H](N)[C@H]1O` has an MIC50 of 1.2 µg/mL (≈ 2.05 µM) (H37RV).
For `CC(=O)c1cc(-c2ccoc2)ccc1OCCc1cccc(F)c1`, the IC50 was 0.26 µM.
`COc1ccc(-c2cc(C(F)(F)F)c3c(N)c(C(=O)N4CCC4)sc3n2)cc1` has an IC50 of greater than 100 µM (H37RV).
`CCCCCCC#Cc1cncc(-c2nnc(SC[C@H]3O[C@@H](n4ccc(=O)[nH]c4=O)[C@H](O)[C@@H]3O)n2C)c1` has an IC50 of 98 µM (resazurin; ERDMAN).
For `CNC(=O)c1cc(C(F)F)ccc1OCCc1cccc(F)c1`, the IC50 was 0.73 µM.
For `COC(=O)OCc1cc2[nH]c(=S)n(Cc3cncnc3)c(=O)c2cc1Cl`, the MIC90 was 1.84 µM (H37RV).
`CCCCCCC#Cc1cncc(-c2nnc(SC[C@H]3O[C@@H](n4ccc(=O)[nH]c4=O)[C@H](O)[C@@H]3O)n2CCCN)c1` has an IC50 of greater than 200 µM (resazurin; ERDMAN).
`Cc1ccc(CCNc2cc(-c3ccc(Cl)s3)nc3nncn23)cc1` has an MIC of 4.8 µM (≈ 1.78 µg/mL) (H37RV).
`CCCCCCC#Cc1cncc(-c2nnc(SCc3cc(=O)[nH]c4ccccc34)n2C)c1` has an IC50 of greater than 200 µM (resazurin; ERDMAN).
For `COc1ccc(-c2cc(C(F)(F)F)c3c(N)c(C(=O)N4CC(F)(F)C4)sc3n2)cc1`, the IC50 was greater than 50 µM (H37RV).
The MIC of `CCc1ccc(CCNc2cc(-c3ccccn3)nc3nnc(C4CC4)n23)cc1` is reported as 17 to 50 µM (≈ 6.54 to 19.2 µg/mL) (H37RV; 5 days).
`CO[C@H]1/C=C/O[C@@]2(C)Oc3c(C)c(O)c4c(O)c(c(/C=N/N5CCN(C)CC5)c(O)c4c3C2=O)NC(=O)/C(C)=C\C=C\[C@H](C)[C@H](O)[C@@H](C)[C@@H](O)[C@@H](C)[C@H](OC(C)=O)[C@@H]1C` has an MIC90 of 0.12 µg/mL (H37RV).
With `O=c1c2cc(C(F)(F)F)ncc2[nH]c(=S)n1Cc1cccnc1` the MIC90 was 45.5 µM (H37RV).
With `COc1ccc(-c2cc(C(F)(F)F)c3c(N)c(C(=O)Nc4cc(C)ccc4C)sc3n2)cc1` the IC50 was greater than 100 µM (H37RV).
With `CCCCCCC#Cc1cncc(-c2nnc(SCc3ccc([N+](=O)[O-])cc3)n2CCCN)c1` the IC50 was 20 µM (resazurin; ERDMAN).
`O=C(c1cc2ccc(-c3ccccc3)nc2s1)N1CCCC1` has an IC90 of greater than 100 µM (H37RV; 5 days).
For `O=c1c2cc(Cl)c(CF)cc2[nH]c(=S)n1Cc1cccnc1`, the MIC90 was 6.72 µM (H37RV).
For `COc1ccc(CCNc2cc(-c3ccccn3)nc3cc(C4CC4)nn23)cc1`, the MIC was 42 µM (≈ 16.2 µg/mL) (H37RV).
The IC50 of `CCN(CC)C(=O)c1sc2ncccc2c1N` is reported as greater than 100 µM (H37RV).
`N#Cc1cc2c(=O)n(Cc3cccnc3)c(=S)[nH]c2cn1` has an MIC90 of 85.8 µM (H37RV).
